In the library only some 2.5% were active in any assay of this set; here they are far more common.
MC4R antag cAMP: antagonists of human melanocortin 4 receptor (MC4R). P32245. MC4R-expressing cells, MTII-stimulated cAMP, LANCE TR-FRET. inhibition, % at 6.5 µM. 360,000 tested, 0.48% active. AID 540295;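 active means inhibition above its plate's cutoff, the mean of tested wells on that plate plus 3 SD, cut at about 29% in these data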;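 further: 0% = Melanotan II alone and 100% = Melanotan II plus saturating MCL0020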
Target sequence (P32245 whole entry, looked up): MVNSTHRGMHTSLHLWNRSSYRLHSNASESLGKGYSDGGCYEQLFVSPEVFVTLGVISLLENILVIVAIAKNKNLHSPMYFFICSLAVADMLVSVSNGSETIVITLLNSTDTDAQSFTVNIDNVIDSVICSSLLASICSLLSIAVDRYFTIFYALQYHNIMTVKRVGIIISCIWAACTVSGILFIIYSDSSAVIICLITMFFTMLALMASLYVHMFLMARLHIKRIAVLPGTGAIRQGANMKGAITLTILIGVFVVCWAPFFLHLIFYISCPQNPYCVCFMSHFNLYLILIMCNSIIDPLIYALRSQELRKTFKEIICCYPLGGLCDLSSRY
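Assay system: U2OS cells stably expressing human melanocortin 4 receptor (MC4R) / Dosing: 6.5 µM / Timing: compound 30 min, challenge 1 h, detection 1 h / Measured by: Eu-cAMP/anti-cAMP TR-FRET, emission 671 nm / Replicates: singlicate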
NALP1 yeast inh: NALP1 inhibition. S. cerevisiae NALP1/ASC/caspase-1 growth, X-gal OD620, 72 h. inhibition, % at 10 µM. 280,000 tested, 0.61% active. AID 2071; in the data active means inhibition mostly above about 24%, no sharp cut-off; inactive means mostly below about 32%
TbMetRS inhib: Trypanosoma brucei MetRS inhibition. purified T. brucei MetRS, ATP depletion, Kinase-Glo luminescence. inhibition, % at 11.9 µM. 360,000 tested, 0.4% active. AID 624268;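 active means inhibition above a per-plate cutoff of the control wells' mean inhibition plus 3 SD, cut at about 5.5% in these data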;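 further: 0% = DMSO wells median and 100% = median of wells with control inhibitor compound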
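Test system: purified T. brucei MetRS enzyme. Also added: ATP, methionine and E. coli bulk tRNA substrates. Compound: 11.9 µM single point. Schedule: 15 min enzyme-compound preincubation, 2 h reaction, 10 min detection, 25 °C. Signal: luciferase luminescence of residual ATP, Kinase-Glo. Evaluation: percent inhibition versus plate control medians. Controls: DMSO wells, low control.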
NLRP3 yeast inh: inhibitors of NALP3 inflammasome in yeast; Yeast reconstituted NLRP3/ASC/caspase-1, beta-gal luminescence, 24 h; inhibition, % at 10 µM; 330,000 tested, 0.39% active;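 active means inhibition of 50% or more; inactive means inhibition below 50%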;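 further: plate controls were induced DMSO wells for no effect and uninduced yeast grown without galactose for full effect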
A1 inh: inhibitors of the anti-apoptotic protein A1, read as caspase activation; AID 2462; MEF A1-2A-BIM cells, Caspase-Glo 3/7 luminescence, 3 h; percent of clofoctol response, vehicle zero; caspase activation, % (concentration not given with the values); 330,000 tested, 0.066% active;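 active means over half of replicate activation scores above 10%, or exactly half above 10 with the replicate mean above 10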
MC4R barr agon: human MC4R agonism via beta-arrestin. U2OS MC4R beta-arrestin complementation, luminescence; percent of melanotan II response, DMSO zero. activation, % at 8.9 µM. P32245. 360,000 tested, 0.98% active. AID 540308;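 active means activation above a per-plate cutoff, the mean activation of sample wells on that plate plus 3 SD, cut at about 8% in these data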
TbMetRS confirm: confirmation of Trypanosoma brucei MetRS inhibitors. inhibition, % at 11.9 µM. T. brucei MetRS enzyme, luminescence (ATP depletion). shares compounds with TbMetRS inhib. 1,400 tested, 93% active; in the data active means inhibition above about 7%
Jurkat cytotox: counter-screen for T. brucei MetRS inhibitors: Jurkat cell cytotoxicity; Jurkat cells viability, ATP luminescence; inhibition, % at 8.3 µM; shares compounds with TbMetRS inhib; 1,400 tested, 12% active; in the data active means inhibition above about 15%;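 further: 0% = vehicle and 100% = reference inhibitor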
Tb MetRS inh FP: inhibits T. brucei methionyl tRNA synthetase in orthogonal FP test | purified T. brucei MetRS, fluorescence polarization | shares compounds with TbMetRS inhib | 1,400 tested, 44% active | inhibition, % at 11.9 µM | AID 651607; in the data active means inhibition above about 17%;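 further: 0% = vehicle wells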
The depositor's hits bear a star.

Screening O=C(NCc1nc2ccccc2[nH]1)C1=C[C@H](c2ccc(C(F)(F)F)cc2)C[C@H](OCc2ccc(CO)cc2)O1 returned MC4R antag cAMP 6, NALP1 yeast inh -3, TbMetRS inhib 18*, NLRP3 yeast inh 7, A1 inh 0, MC4R barr agon 1, TbMetRS confirm 49*, Jurkat cytotox -3 and Tb MetRS inh FP 30*.
`COc1ccccc1-c1nnc(SC(C(=O)c2c[nH]c3ccccc23)c2ccccc2)n1C` (stereo not drawn) gave MC4R antag cAMP 15, NALP1 yeast inh 33, TbMetRS inhib 13*, NLRP3 yeast inh 2, A1 inh 0, MC4R barr agon 0, TbMetRS confirm 35*, Jurkat cytotox 2 and Tb MetRS inh FP 11.
Screening COc1ccc(CCN(Cc2cccs2)S(=O)(=O)c2ccc(S(=O)(=O)N3CCCCCC3)cc2)cc1OC returned MC4R antag cAMP 5, NALP1 yeast inh 26, TbMetRS inhib 0, NLRP3 yeast inh 23, A1 inh 0 and MC4R barr agon -2.
`O=C(Cc1ccccc1)N/N=C/c1cccn1-c1ccc([N+](=O)[O-])cc1` gave MC4R antag cAMP 14, NALP1 yeast inh 10, TbMetRS inhib 13*, NLRP3 yeast inh 21, A1 inh 2, MC4R barr agon -1, TbMetRS confirm 34*, Jurkat cytotox -2 and Tb MetRS inh FP 17.
CC(=O)Nc1ccc(S(=O)(=O)N2CCC(Oc3ccc(-n4cnnn4)cc3)CC2)cc1 was read as MC4R antag cAMP 6, NALP1 yeast inh -8, TbMetRS inhib 6.0*, NLRP3 yeast inh 11, A1 inh 1, MC4R barr agon 0, TbMetRS confirm 15*, Jurkat cytotox 6 and Tb MetRS inh FP 5.
`O=C(CC[C@H]1O[C@@H](n2ccc(=O)[nH]c2=O)[C@H](O)[C@@H]1O)NCC(c1ccccc1)c1ccccc1` gave TbMetRS inhib 0.
`O=C(CSc1nc2ccc(Cl)cc2[nH]1)Nc1ccc2[nH]c(=O)[nH]c2c1` gave MC4R antag cAMP 3, TbMetRS inhib 8.3*, NLRP3 yeast inh 17, A1 inh -3, MC4R barr agon -2, TbMetRS confirm 33*, Jurkat cytotox -6 and Tb MetRS inh FP 15.
`O=C1/C(=C/c2ccc([N+](=O)[O-])cc2)C=C(c2ccccc2)N1c1ccccc1` gave MC4R antag cAMP -3, NALP1 yeast inh 20, TbMetRS inhib -1, NLRP3 yeast inh 9, A1 inh -1 and MC4R barr agon 1.
Screening Cn1c(N)c(N2CCCCC2)c(=O)n(CC(=O)Nc2cccc(C#N)c2)c1=O returned MC4R antag cAMP 13, TbMetRS inhib 0, NLRP3 yeast inh 1, A1 inh 1 and MC4R barr agon 0.
For O=C(CSc1nc2ccc(Cl)cc2[nH]1)c1c[nH]c2ccccc12 the results were MC4R antag cAMP -2, NALP1 yeast inh -5, TbMetRS inhib 15*, NLRP3 yeast inh 9, A1 inh 0, MC4R barr agon -2, TbMetRS confirm 20*, Jurkat cytotox -1 and Tb MetRS inh FP 25*.
Screening Oc1ccccc1C=NNc1nc2ccccc2s1 returned MC4R antag cAMP -1, TbMetRS inhib 0 and MC4R barr agon 1.
`COc1ccc(-n2c(SCC(=O)Nc3ccc(Cl)cc3)nc(O)c(Cc3ccccc3)c2=O)cc1` gave MC4R antag cAMP 0, NALP1 yeast inh 15, TbMetRS inhib 47*, NLRP3 yeast inh 14, A1 inh 1, MC4R barr agon -1, TbMetRS confirm 70*, Jurkat cytotox -10 and Tb MetRS inh FP 35*.
For CCOCCCNc1ncnc2c1[nH]c1ccccc12 the results were MC4R antag cAMP 18, NALP1 yeast inh 4, TbMetRS inhib 55*, NLRP3 yeast inh 4, A1 inh 0, MC4R barr agon -1, TbMetRS confirm 76*, Jurkat cytotox 13 and Tb MetRS inh FP 52*.

Assay outcomes from PubChem BioAssay.
